What was measured:
Conditions in all cases: stereoisomer not certain
[1] = system: O51D1 I89V
Summary of the method: (§1)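 Assay methods differ from source to source, frequently being transient luciferase assays in mammalian cell lines. For each receptor–molecule pair, the label responsive (active) applies when the original authors judged the measured signal statistically different from baseline, and non-responsive (inactive) applies otherwise.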

[2] = system: O51F1
Summary of the method: as §1
Target sequence in this assay (as listed by the source): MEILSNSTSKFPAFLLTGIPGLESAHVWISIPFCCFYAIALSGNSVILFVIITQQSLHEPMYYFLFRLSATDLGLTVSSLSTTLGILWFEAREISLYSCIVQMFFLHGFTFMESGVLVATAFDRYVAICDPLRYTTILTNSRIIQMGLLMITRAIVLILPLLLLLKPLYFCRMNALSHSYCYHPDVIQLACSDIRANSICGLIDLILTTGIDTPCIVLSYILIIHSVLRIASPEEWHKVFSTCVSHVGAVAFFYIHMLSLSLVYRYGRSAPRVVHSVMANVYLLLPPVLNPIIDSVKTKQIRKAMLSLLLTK

[3] = system: O51F1; remark: listed apart in the source
Summary of the method: as §1
Target sequence in this assay (as listed by the source): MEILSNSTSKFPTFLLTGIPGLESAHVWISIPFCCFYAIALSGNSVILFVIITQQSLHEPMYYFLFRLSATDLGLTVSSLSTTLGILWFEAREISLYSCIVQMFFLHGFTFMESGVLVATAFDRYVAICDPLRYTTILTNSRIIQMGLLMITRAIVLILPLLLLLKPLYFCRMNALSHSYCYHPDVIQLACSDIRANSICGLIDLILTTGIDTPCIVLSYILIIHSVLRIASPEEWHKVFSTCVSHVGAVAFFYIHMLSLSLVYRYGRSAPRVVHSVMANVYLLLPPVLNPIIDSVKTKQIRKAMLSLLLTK

[4] = system: O51F2 Y341S
Summary of the method: as §1

[5] = system: O51G1
Summary of the method: as §1

[6] = system: O51I1 V164L
Summary of the method: as §1

[7] = system: O51J1 R75H I202V
Summary of the method: as §1

[8] = system: O51L1
Summary of the method: as §1
Target sequence in this assay (as listed by the source): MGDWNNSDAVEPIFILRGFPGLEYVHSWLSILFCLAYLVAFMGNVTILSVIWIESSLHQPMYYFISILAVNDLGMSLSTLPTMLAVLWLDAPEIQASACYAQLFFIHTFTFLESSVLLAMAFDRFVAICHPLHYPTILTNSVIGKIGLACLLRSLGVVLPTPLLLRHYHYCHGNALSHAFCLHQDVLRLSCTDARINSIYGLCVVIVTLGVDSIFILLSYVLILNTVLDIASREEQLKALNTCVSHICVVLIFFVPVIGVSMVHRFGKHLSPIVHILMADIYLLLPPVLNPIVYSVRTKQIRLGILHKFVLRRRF

[9] = system: O51L1; remark: listed apart in the source
Summary of the method: as §1
Target sequence in this assay (as listed by the source): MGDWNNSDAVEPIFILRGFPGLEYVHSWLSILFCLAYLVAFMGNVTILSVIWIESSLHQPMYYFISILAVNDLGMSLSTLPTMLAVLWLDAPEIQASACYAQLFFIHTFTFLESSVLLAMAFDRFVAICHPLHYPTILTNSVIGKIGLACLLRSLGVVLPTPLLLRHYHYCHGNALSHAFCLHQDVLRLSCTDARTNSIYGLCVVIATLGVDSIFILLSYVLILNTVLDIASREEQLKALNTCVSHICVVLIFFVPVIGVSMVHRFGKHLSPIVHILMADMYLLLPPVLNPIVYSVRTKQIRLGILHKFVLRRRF

[10] = system: O51T1
Summary of the method: as §1

O51T1, sequence (as listed by the source): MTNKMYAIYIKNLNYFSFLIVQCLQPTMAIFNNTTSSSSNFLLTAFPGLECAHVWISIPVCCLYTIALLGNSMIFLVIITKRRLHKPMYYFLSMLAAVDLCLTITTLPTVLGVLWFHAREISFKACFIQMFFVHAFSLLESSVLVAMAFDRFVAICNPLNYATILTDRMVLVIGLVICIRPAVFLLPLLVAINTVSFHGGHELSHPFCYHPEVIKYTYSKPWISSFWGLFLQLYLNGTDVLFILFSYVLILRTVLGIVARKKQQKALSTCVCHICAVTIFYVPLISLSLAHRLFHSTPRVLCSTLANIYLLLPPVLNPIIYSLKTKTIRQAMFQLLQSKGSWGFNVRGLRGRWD
O51G1, sequence (as listed by the source): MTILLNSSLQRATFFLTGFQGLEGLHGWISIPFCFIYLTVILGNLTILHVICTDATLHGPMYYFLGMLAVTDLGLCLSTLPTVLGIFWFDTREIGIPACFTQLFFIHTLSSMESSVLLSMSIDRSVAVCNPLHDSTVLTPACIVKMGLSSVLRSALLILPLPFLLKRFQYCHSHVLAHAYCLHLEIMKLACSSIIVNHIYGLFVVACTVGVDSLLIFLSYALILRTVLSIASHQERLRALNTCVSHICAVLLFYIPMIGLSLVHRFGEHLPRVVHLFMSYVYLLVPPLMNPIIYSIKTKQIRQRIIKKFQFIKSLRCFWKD
O51F2 Y341S, sequence (as listed by the source, stated change not applied): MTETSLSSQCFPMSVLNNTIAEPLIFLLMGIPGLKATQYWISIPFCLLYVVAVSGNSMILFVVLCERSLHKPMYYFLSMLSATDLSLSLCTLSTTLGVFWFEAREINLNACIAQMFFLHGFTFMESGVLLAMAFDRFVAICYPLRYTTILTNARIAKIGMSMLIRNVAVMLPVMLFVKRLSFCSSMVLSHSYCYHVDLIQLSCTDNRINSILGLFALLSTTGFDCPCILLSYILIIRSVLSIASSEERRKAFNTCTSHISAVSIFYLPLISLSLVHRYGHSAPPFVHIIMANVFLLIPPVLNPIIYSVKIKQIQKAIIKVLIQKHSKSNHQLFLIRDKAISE
O51I1 V164L, sequence (as listed by the source, stated change not applied): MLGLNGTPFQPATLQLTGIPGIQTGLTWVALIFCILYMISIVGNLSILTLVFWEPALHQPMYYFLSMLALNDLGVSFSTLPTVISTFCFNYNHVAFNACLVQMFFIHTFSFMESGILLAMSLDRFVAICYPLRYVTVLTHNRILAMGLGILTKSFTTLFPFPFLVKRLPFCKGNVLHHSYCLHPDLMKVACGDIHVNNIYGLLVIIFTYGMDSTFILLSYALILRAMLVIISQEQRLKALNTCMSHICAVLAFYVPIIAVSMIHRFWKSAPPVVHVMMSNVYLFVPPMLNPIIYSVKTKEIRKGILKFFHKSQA
O51D1 I89V, sequence (as listed by the source, stated change not applied): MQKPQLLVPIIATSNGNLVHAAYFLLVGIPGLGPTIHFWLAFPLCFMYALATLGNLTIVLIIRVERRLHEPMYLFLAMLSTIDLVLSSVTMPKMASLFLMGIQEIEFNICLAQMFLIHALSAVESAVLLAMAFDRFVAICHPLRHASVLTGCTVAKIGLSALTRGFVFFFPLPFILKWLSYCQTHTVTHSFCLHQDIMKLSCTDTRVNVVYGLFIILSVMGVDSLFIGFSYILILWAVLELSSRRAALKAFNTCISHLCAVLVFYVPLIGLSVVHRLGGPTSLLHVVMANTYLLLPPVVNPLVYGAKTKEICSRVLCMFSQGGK

For `C=CCOC(=O)Cc1ccccc1`, the “odorant receptor agonist call” value [1] was “inactive”, the “odorant receptor agonist call” value [2] was “inactive” and the “odorant receptor agonist call” value [3] was “inactive”. For the same compound, the “odorant receptor agonist call” value [4] was “inactive”, the “odorant receptor agonist call” value [5] was “inactive” and the “odorant receptor agonist call” value [6] was “inactive”. For the same compound, the “odorant receptor agonist call” value [7] was “inactive”, the “odorant receptor agonist call” value [8] was “active” and the “odorant receptor agonist call” value [9] was “active”. The “odorant receptor agonist call” value [10] was “inactive”.

Reference: the M2OR odorant receptor database
